The values that follow come from ChEMBL document CHEMBL1123282, “Antiinflammatory activity of substituted 6-hydroxypyrimido[2,1-f]purine-2,4,8(1H,3H,9H)-triones. Atypical nonsteroidal antiinflammatory agents” (J Med Chem, 1986).

As a reminder, the inhibition in vivo is how much of the control response was suppressed. The term inhibition denotes how much of the control response was suppressed. Broadly, the Inhibition is how much of the control response was suppressed.

“And” between values parts separate entries of the source, which are not always exact repeats. Identical values can stand only once.

Test [1] concerns Rattus norvegicus. As to the kind of experiment: Compound was tested in vivo for antiinflammatory activity against rats by RPAR(reverse passive Arthus reaction) synovitis method ata dose of 50 mg/kg, po. Type of test: functional. In a few lines: (§1)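 Lewis rats, oral drug or placebo 1 h before iv BSA (2.28 mg in saline), then intraarticular rabbit anti-BSA (0.54 mg) into one knee and saline into the other, under light anesthesia. Second oral dose at 3 h; the total of both doses is the calculated dose. About 17 h after induction, subpatellar tissue with synovium is excised and weighed. Response is antibody-minus-saline knee weight, tested by analysis of variance.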

For test [2], the target named is T1, Polyunsaturated fatty acid 5-lipoxygenase (Rattus norvegicus) (UniProt P12527).
T1 sequence (whole entry): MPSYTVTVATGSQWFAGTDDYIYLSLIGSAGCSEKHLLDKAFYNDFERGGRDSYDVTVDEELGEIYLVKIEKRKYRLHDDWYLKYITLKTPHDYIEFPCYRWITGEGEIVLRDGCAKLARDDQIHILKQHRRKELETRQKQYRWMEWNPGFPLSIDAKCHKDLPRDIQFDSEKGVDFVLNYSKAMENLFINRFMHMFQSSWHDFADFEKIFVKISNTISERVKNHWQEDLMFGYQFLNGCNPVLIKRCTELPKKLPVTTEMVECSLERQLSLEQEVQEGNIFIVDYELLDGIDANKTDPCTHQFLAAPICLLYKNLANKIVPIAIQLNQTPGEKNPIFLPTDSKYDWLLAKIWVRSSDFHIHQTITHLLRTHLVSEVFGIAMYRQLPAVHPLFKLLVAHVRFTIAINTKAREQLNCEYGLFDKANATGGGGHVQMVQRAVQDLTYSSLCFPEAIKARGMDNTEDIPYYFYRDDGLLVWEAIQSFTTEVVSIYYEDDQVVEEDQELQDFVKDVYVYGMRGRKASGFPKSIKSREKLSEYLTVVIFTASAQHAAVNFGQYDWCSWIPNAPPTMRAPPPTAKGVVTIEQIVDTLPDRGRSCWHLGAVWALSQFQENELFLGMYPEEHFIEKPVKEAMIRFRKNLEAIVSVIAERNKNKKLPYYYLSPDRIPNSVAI
Briefly: In vitro inhibitory activity against Lipoxygenase in rat neutrophils at a dose of 50 uM. A digest of the protocol:
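Neutrophils come from the 4 h pleural exudate of male Wistar-Lewis rats given iv BSA plus intrapleural rabbit anti-BSA IgG. Cells are washed, red cells lysed with NH4Cl, and resuspended at about 5×10^6 cells/0.1 mL in Tris pH 7.4 with NaCl and 1 mM CaCl2. Cells are preincubated with compound 4 min at room temperature.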

Test [3] concerns the target Cyclooxygenase (Rattus norvegicus) (UniProt P35355+Q63921). Briefly: In vitro inhibitory activity against Prostaglandin G/H synthase in rat neutrophils at a dose of 50 uM.
In test [4] the test system is Rattus norvegicus. As to the kind of experiment: Compound was tested in vivo for antiinflammatory activity against chronic adjuvant arthritic rat by prophylactic inhibition 2 degree paw after peroral administration of 36 mg/kg of dose. Type of test: functional. The settings on record: route oral.
Test [5] deals with Rattus norvegicus. As to the kind of experiment: Compound was tested in vivo for antiinflammatory activity against chronic adjuvant arthritic rat by prophylactic inhibition 1 degree paw after peroral administration of 36 mg/kg of dose. Type of test: functional. The conditions noted are these: route oral.
The subject of test [6] is Rattus norvegicus. As to the kind of experiment: In vivo antiinflammatory activity against rats by RPAR(reverse passive Arthus reaction) synovitis method. Type of test: functional. The arrangement: concentration or dose not given beside the values. In a few lines:
as §1

The subject of test [7] is Rattus norvegicus. As to the kind of experiment: Tested in vivo for antiinflammatory activity against chronic adjuvant arthritic rat by prophylactic inhibition 2 degree paw after peroral administration of 9 mg/kg of dose. Type of test: functional. The settings on record: route oral. A digest of the protocol:
(§2)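 Prophylactic regimen, rats. Adjuvant is heat-killed Mycobacterium tuberculosis ground to a fine powder in paraffin oil (6 mg/mL); 0.1 mL is injected into the left hind paw. Oral drug is given 1 h before adjuvant challenge, then for 21 consecutive days; controls receive methyl cellulose. Left (1°) and right (2°) hind paw volumes are measured by plethysmograph.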

The test system of test [8] is Rattus norvegicus. Briefly: Tested in vivo for antiinflammatory activity against chronic adjuvant arthritic rat by prophylactic inhibition 1 degree paw after peroral administration of 9 mg/kg of dose. The settings on record: route oral. Type of test: functional. In a few lines: as §2
The test system of test [9] is Rattus norvegicus. Briefly: Compound was tested in vivo against chronic adjuvant arthritic rat by prophylactic inhibition 2 degree paw. Relative potency with respect to (8-Benzyl-5-hydroxy-1,3-dimethyl-6-propyl-1H,8H-1,3,4b,8,9-pentaaza-fluorene-2,4,7-trione). Type of test: functional.
Test [10] deals with Rattus norvegicus. Briefly: Compound was tested in vivo for antiinflammatory activity against chronic adjuvant arthritic rat by prophylactic inhibition 1 degree paw after peroral administration of 36 mg/kg of dose. The conditions noted are these: po.
Test [11] relates to Rattus norvegicus. Briefly: Compound was tested in vivo for antiinflammatory activity against chronic adjuvant arthritic rat by prophylactic inhibition 2 degree paw after peroral administration of 18 mg/kg of dose. The conditions noted are these: po.
Test [12] deals with Rattus norvegicus. As to the kind of experiment: Compound was tested in vivo for antiinflammatory activity against chronic adjuvant arthritic rat by prophylactic inhibition 2 degree paw after peroral administration of 36 mg/kg of dose. The conditions noted are these: po.
For test [13], the system named is Rattus norvegicus. As to the kind of experiment: Compound was tested in vivo for antiinflammatory activity against chronic adjuvant arthritic rat by prophylactic inhibition 2 degree paw after peroral administration of 25 mg/kg of dose. Type of test: functional. The conditions noted are these: route oral.
Test [14] concerns Rattus norvegicus. Briefly: Compound was tested in vivo for antiinflammatory activity against chronic adjuvant arthritic rat by prophylactic inhibition 1 degree paw after peroral administration of 25 mg/kg of dose. Type of test: functional. The settings on record: route oral.
For test [15], the system named is Rattus norvegicus. Briefly: Compound was tested in vivo for antiinflammatory activity against chronic adjuvant arthritic rat by prophylactic inhibition 1 degree paw after peroral administration of 10 mg/kg of dose. Type of test: functional. The conditions noted are these: route oral. In a few lines: (§3)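 Prophylactic adjuvant arthritis: heat-killed Mycobacterium tuberculosis powder in paraffin oil (6 mg/mL), 0.1 mL injected into the left hind paw. Drug given orally 1 h before adjuvant, then for 21 consecutive days; controls received methyl cellulose. Left (1°) and right (2°) hind paw volumes were measured by plethysmograph.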

Test [16] has as its system Rattus norvegicus. As to the kind of experiment: Compound was tested in vivo for antiinflammatory activity against chronic adjuvant arthritic rat by prophylactic inhibition 2 degree paw after peroral administration of 10 mg/kg of dose. The conditions noted are these: route oral. Type of test: functional. In a few lines: as §3
Test [17] concerns Rattus norvegicus. As to the kind of experiment: Compound was tested for intestinal ulcerogenic effect in rats at a dose of 10 mg/kg. Type of test: functional. In a few lines: (§4)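 Normal fed rats were gavaged once daily for three consecutive days at 10–300 mg/kg and killed 24 h after the last dose. Intestines were examined for ulcers, recording incidence per group of 8 and a lesion score (±SE).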

Test [18] is filed under the species Rattus norvegicus. Briefly: Compound was tested for intestinal Ulcerogenic effect in rats, activity expressed as lesion score. Type of test: functional. A digest of the protocol: as §4
Test [19] is filed under the species Rattus norvegicus. As to the kind of experiment: Compound was tested for intestinal Ulcerogenic effect in rats, activity expressed as ulcer incidence. Type of test: functional. In a few lines: as §4
The species named for test [20] is Rattus norvegicus. Briefly: Compound was tested for gastric Ulcerogenic effect in rats, activity expressed as lesion length.
Test [21] relates to Rattus norvegicus. As to the kind of experiment: Tested in vivo for antiinflammatory activity against chronic adjuvant arthritic rat by prophylactic inhibition 1 degree paw after peroral administration of 10 mg/kg of dose. Type of test: functional. The settings on record: route oral. A digest of the protocol:
as §2

Test [22] concerns Rattus norvegicus. As to the kind of experiment: Tested in vivo for antiinflammatory activity against chronic adjuvant arthritic rat by prophylactic inhibition 2 degree paw after peroral administration of 10 mg/kg of dose. Type of test: functional. The conditions noted are these: route oral. In a few lines:
as §2

In the test with Rattus norvegicus [1], `Cc1c(O)n(Cc2cccc(F)c2)c2nc3c(c(=O)n(C)c(=O)n3C)n2c1=O` came in with an inhibition in vivo at 50 mg/kg of 0%.
Regarding `Cn1c(=O)c2c(nc3n(Cc4ccccc4)c(O)c(CC=C4CCCCC4)c(=O)n23)n(C)c1=O`, the inhibition in test [2] was 10% and 9%; in test [3], 0%. The results for the inhibition in vivo at 36 mg/kg in the test with Rattus norvegicus [4] and in the test on Rattus norvegicus [5] were 39% and 6%, respectively. The Inhibition in the test with Rattus norvegicus [6] was 7%.
Take `CCCCc1c(O)n(Cc2ccccc2)c2nc3c(c(=O)n(C)c(=O)n3C)n2c1=O`: the inhibition in vivo at 9 mg/kg in the test with Rattus norvegicus [7] amounted to 55%; in the test on Rattus norvegicus [8], 17%. In addition, in the test on Rattus norvegicus [6], the Inhibition is listed as 48%. Further, in the test on Rattus norvegicus [9], the Relative potency is listed as 2.1. For the same compound, the inhibition in vivo at 36 mg/kg in the test with Rattus norvegicus [10] amounted to 52%; in the test with Rattus norvegicus [12], 79%. Besides, in the test with Rattus norvegicus [11], the inhibition in vivo at 18 mg/kg was found to be 64%.
In the case of `CSc1ccc(Cn2c(O)c(CC=C(C)C)c(=O)n3c4c(=O)n(C)c(=O)n(C)c4nc23)cc1`, the inhibition in vivo at 25 mg/kg was determined as 63% in the test with Rattus norvegicus [13] and 0% in the test with Rattus norvegicus [14].
Take `C=CCc1c(O)n(Cc2ccccc2)c2nc3c(c(=O)n(C)c(=O)n3C)n2c1=O`: the inhibition in test [2] was 16% and 20%; in test [3] it was 16%. For the same compound, the inhibition in vivo at 10 mg/kg in the test on Rattus norvegicus [15] and in the test with Rattus norvegicus [16] was 16% in each case. This compound also gave an Inhibition in the test with Rattus norvegicus [6] of 29%.
On to `COc1ccc2c(c1)c(CC(=O)O)c(C)n2C(=O)c1ccc(Cl)cc1` [INDOMETHACIN], for which the Ulcer incidence in the test on Rattus norvegicus [17] and in the test filed under Rattus norvegicus [19] was 8 number/group each time. Further, the Lesion length in the test filed under Rattus norvegicus [18] is given as 4.2 mm rat-1. In addition, in the test filed under Rattus norvegicus [20], the Length was determined as 5 mm rat-1.
`CC(C)=CCc1c(O)n(Cc2ccc([S+](C)[O-])cc2)c2nc3c(c(=O)n(C)c(=O)n3C)n2c1=O` (stereo unspecified): the inhibition in vivo at 25 mg/kg stood at 47% in the test with Rattus norvegicus [13] and 13% in the test on Rattus norvegicus [14].
Turning to `C/C=C/Cc1c(O)n(Cc2ccccc2)c2nc3c(c(=O)n(C)c(=O)n3C)n2c1=O`, the inhibition is 26% and 29% in test [2]; 49% in test [3]. For the same compound, the inhibition in vivo at 10 mg/kg in the test with Rattus norvegicus [21] amounted to 17%; in the test with Rattus norvegicus [22] it was 24%. The compound further gave an Inhibition in the test with Rattus norvegicus [6] of 12%.
